{
  "source": "ChEMBL document CHEMBL4184148",
  "about": "(Bioorg Med Chem Lett, 2017)",
  "key": {"[1]": {"molecular_target": "Mitogen-activated protein kinase kinase kinase 11 (Homo sapiens) (UniProt Q16584)", "test": "Binding affinity to wild-type human partial length MLK3 (I77 to W399 residues) expressed in Escherichia coli BL21 at 1 uM by Kinomescan method relative to control"}, "[2]": {"molecular_target": "Serine/threonine-protein kinase 32A (Homo sapiens) (UniProt Q8WU08)", "test": "Binding affinity to wild-type human full length YANK1 (M1 to L396 residues) expressed in HEK293 cells at 1 uM by Kinomescan method relative to control", "assay_type": "cell-based", "summary_of_the_method": "(§1)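 Kinome-wide competition binding panel run by an outside provider, with each compound tested at a single concentration. Activity is read against the kinase panel.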"}, "[3]": {"molecular_target": "Eukaryotic translation initiation factor 2-alpha kinase 1 (Homo sapiens) (UniProt Q9BQI3)", "sequence (Q9BQI3 whole entry, the tested form may be a part)": "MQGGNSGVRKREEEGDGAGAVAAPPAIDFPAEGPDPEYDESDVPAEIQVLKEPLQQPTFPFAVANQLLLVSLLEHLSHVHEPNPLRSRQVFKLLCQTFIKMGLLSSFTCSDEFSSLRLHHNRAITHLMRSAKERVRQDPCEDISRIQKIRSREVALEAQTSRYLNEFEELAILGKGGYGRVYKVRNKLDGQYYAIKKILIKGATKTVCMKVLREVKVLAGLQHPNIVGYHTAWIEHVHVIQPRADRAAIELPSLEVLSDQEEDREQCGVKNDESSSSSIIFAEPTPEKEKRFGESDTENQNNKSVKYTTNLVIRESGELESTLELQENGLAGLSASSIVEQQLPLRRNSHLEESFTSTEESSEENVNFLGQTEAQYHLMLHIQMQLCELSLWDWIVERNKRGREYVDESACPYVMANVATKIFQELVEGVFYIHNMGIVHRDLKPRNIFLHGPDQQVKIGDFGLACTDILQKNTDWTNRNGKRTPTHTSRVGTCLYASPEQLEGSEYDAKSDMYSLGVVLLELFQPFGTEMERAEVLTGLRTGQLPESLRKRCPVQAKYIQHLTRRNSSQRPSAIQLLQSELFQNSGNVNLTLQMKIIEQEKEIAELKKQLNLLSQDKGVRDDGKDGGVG", "test": "Binding affinity to wild-type human partial length EIF2AK1 (Q147 to E603 residues) expressed in HEK293 cells at 1 uM by Kinomescan method relative to control", "assay_type": "cell-based"}, "[4]": {"molecular_target": "Mitogen-activated protein kinase 8 (Homo sapiens) (UniProt P45983)", "test": "Binding affinity to wild-type human full length JNK1 (M1 to Q384 residues) expressed in HEK293 cells at 1 uM by Kinomescan method relative to control", "assay_type": "cell-based", "summary_of_the_method": "(§2)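 Run as one kinome-wide competition binding panel with each compound at a single fixed concentration. Results were plotted as a kinome-wide selectivity map.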"}, "[5]": {"molecular_target": "Myosin-IIIa (Homo sapiens) (UniProt Q8NEV4)", "test": "Binding affinity to wild-type human partial length MYO3A (M1 to K338 residues) expressed in Escherichia coli BL21 at 1 uM by Kinomescan method relative to control"}, "[6]": {"molecular_target": "Serine/threonine-protein kinase tousled-like 2 (Homo sapiens) (UniProt Q86UE8)", "test": "Binding affinity to wild-type human partial length TLK2 (E424 to N749 residues) expressed in Escherichia coli BL21 at 1 uM by Kinomescan method relative to control"}, "[7]": {"molecular_target": "Tyrosine-protein kinase receptor TYRO3 (Homo sapiens) (UniProt Q06418)", "sequence (Q06418 whole entry, the tested form may be a part)": "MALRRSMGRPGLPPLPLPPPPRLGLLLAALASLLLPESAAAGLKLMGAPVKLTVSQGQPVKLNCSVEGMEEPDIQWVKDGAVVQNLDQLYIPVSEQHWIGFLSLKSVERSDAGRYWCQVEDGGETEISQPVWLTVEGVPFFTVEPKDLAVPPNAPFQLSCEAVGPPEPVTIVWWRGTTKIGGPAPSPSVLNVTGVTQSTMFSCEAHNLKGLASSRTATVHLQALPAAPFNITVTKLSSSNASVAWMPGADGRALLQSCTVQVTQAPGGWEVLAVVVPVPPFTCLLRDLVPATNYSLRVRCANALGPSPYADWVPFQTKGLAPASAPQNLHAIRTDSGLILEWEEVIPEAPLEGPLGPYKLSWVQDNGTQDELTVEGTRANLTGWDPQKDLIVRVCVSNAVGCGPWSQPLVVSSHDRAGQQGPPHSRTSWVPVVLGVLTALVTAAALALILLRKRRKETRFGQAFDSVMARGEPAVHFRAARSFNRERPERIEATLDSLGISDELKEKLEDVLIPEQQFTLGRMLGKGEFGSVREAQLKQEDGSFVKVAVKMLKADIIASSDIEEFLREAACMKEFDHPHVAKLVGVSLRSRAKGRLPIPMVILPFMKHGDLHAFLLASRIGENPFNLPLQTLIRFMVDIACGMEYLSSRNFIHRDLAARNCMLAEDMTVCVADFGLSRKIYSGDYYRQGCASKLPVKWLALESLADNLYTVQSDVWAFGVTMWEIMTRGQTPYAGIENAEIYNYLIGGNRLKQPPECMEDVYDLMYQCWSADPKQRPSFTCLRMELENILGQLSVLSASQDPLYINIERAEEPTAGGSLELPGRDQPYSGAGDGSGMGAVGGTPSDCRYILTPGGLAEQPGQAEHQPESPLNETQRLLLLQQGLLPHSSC", "test": "Binding affinity to wild-type human partial length TYRO3 (S497 to T814 residues) expressed in Escherichia coli BL21 at 1 uM by Kinomescan method relative to control"}, "[8]": {"molecular_target": "Cyclin-dependent kinase 14 (Homo sapiens) (UniProt O94921)", "test": "Binding affinity to wild-type human full length PFTK1 (M1 to H451 residues) expressed in Escherichia coli BL21 at 1 uM by Kinomescan method relative to control", "summary_of_the_method": "as §1"}, "[9]": {"molecular_target": "AP2-associated protein kinase 1 (Homo sapiens) (UniProt Q2M2I8)", "test": "Binding affinity to human wild-type AAK1 (G25 to L333 residues) expressed in Escherichia coli BL21 at 1 uM by Kinomescan method relative to control"}, "[10]": {"molecular_target": "Epidermal growth factor receptor (Homo sapiens) (UniProt P00533)", "test": "Binding affinity to human partial length EGFR L747-T751del/Sins mutant expressed in Escherichia coli BL21 at 1 uM by Kinomescan method relative to control"}, "[11]": {"molecular_target": "Ribosomal protein S6 kinase alpha-2 (Homo sapiens) (UniProt Q15349)", "test": "Binding affinity to wild-type human partial length N-terminal RSK2 kinase domain 1 (M1 to D394 residues) expressed in HEK293 cells at 1 uM by Kinomescan method relative to control", "assay_type": "cell-based"}, "[12]": {"test_system": "Phosphatidylinositol 4,5-bisphosphate 3-kinase catalytic subunit alpha isoform (Homo sapiens), P42336 [C420R]", "test": "Binding affinity to human partial length PIK3CA C420R mutant (R108 to N1068 residues) expressed in HEK293 cells at 1 uM by Kinomescan method relative to control", "assay_type": "cell-based"}, "[13]": {"test_system": "Tyrosine-protein kinase ABL1 (Homo sapiens), P00519 [Q252H]", "test": "Binding affinity to human non-phosphorylated ABL1 Q252H mutant (S229 to K512 residues) expressed in HEK293 cells at 1 uM by Kinomescan method relative to control", "assay_type": "cell-based"}, "[14]": {"molecular_target": "Phosphatidylinositol 4-phosphate 5-kinase type-1 gamma (Homo sapiens) (UniProt O60331)", "sequence (O60331 whole entry, the tested form may be a part)": "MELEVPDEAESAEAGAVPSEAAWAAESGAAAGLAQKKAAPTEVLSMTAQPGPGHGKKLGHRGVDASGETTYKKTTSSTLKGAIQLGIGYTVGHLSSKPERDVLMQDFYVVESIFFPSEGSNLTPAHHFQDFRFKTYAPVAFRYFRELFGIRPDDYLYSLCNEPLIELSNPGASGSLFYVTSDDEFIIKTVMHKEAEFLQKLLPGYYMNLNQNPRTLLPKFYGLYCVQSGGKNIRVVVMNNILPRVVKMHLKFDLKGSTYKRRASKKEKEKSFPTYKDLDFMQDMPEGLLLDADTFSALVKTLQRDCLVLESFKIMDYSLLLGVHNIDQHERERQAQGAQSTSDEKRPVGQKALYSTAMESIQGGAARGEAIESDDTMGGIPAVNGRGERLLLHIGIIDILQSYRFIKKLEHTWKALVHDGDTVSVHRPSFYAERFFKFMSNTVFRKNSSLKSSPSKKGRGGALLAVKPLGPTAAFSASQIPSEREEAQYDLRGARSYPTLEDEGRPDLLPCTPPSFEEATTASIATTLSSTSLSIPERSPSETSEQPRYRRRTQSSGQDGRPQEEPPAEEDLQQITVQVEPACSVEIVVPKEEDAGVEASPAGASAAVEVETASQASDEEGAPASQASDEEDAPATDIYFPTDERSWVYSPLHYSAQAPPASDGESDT", "test": "Binding affinity to wild-type human partial length PIP5K1C (M1 to T668 residues) expressed in HEK293 cells at 1 uM by Kinomescan method relative to control", "assay_type": "cell-based"}, "[15]": {"test_system": "Tyrosine-protein kinase ABL1 (Homo sapiens), P00519 [F317L]", "test": "Binding affinity to human phosphorylated ABL1 F317L mutant (S229 to K512 residues) expressed in HEK293 cells at 1 uM by Kinomescan method relative to control", "assay_type": "cell-based"}, "[16]": {"molecular_target": "Activin receptor type-1-like (Homo sapiens) (UniProt P37023)", "test": "Binding affinity to wild-type human ACVRL1 (L164 to Q503 residues) expressed in Escherichia coli BL21 at 1 uM by Kinomescan method relative to control"}, "[17]": {"molecular_target": "1-phosphatidylinositol 3-phosphate 5-kinase (Homo sapiens) (UniProt Q9Y2I7)", "sequence (Q9Y2I7 whole entry, the tested form may be a part)": "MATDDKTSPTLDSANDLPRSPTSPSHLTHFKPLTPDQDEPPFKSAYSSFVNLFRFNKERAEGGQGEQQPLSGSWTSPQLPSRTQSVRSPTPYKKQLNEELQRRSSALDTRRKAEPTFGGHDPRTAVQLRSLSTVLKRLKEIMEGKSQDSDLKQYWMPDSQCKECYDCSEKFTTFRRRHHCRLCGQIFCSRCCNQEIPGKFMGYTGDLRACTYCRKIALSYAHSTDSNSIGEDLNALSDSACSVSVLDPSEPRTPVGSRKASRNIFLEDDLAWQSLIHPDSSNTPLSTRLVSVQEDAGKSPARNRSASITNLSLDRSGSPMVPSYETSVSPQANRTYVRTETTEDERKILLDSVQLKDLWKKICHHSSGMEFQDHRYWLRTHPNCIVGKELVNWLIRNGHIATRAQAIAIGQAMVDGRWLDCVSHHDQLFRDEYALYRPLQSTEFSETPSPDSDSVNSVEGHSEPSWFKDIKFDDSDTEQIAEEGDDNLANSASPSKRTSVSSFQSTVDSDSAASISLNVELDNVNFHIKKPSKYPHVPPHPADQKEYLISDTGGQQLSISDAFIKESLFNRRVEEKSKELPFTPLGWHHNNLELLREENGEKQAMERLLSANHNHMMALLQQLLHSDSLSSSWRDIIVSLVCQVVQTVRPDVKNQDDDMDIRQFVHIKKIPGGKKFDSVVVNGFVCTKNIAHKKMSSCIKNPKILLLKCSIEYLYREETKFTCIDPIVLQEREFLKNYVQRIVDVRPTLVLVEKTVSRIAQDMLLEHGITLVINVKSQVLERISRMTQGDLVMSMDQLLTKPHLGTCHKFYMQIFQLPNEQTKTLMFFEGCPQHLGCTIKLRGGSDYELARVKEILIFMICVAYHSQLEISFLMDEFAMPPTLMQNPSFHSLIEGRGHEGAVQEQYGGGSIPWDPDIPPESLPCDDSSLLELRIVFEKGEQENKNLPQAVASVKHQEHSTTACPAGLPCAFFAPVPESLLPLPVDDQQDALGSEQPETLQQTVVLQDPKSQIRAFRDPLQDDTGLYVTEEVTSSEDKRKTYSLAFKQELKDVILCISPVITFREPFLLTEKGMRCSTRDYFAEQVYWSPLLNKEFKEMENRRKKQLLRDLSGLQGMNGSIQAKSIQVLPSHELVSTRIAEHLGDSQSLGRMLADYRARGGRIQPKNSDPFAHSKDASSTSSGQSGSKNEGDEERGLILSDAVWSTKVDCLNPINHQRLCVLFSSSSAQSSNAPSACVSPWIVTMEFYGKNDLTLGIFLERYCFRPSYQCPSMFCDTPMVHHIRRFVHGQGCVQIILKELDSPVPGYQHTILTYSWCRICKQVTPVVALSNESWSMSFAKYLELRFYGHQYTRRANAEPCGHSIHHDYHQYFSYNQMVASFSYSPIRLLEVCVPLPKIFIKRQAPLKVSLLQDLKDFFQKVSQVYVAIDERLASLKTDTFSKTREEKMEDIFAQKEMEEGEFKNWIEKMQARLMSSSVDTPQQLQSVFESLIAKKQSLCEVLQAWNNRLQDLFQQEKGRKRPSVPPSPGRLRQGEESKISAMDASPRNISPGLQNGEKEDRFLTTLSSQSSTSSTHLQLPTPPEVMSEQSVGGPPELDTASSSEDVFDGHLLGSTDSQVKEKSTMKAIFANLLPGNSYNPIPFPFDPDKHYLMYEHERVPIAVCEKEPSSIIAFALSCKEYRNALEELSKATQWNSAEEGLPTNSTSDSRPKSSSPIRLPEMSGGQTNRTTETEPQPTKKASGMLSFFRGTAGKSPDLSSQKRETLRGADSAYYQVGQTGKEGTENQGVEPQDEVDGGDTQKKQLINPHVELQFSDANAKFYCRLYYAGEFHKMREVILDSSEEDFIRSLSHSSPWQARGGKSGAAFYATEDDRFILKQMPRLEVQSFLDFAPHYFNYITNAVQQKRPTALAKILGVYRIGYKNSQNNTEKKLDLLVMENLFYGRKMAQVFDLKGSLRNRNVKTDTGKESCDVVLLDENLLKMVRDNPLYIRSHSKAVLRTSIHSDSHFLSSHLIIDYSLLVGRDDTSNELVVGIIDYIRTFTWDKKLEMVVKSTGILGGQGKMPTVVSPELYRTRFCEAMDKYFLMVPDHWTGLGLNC", "test": "Binding affinity to wild-type human partial length PIKFYVE (F1512 to C2098 residues) expressed in HEK293 cells at 1 uM by Kinomescan method relative to control", "assay_type": "cell-based"}, "[18]": {"molecular_target": "Serine/threonine-protein kinase PLK4 (Homo sapiens) (UniProt O00444)", "test": "Binding affinity to wild-type human partial length PLK4 (M1 to S273 residues) expressed in HEK293 cells at 1 uM by Kinomescan method relative to control", "assay_type": "cell-based"}, "[19]": {"molecular_target": "LIM domain kinase 2 (Homo sapiens) (UniProt P53671)", "test": "Binding affinity to wild-type human full length LIMK2 (M1 to P638 residues) expressed in Escherichia coli BL21 at 1 uM by Kinomescan method relative to control", "summary_of_the_method": "as §2"}, "[20]": {"test_system": "Mast/stem cell growth factor receptor Kit (Homo sapiens), P10721 [D816V]", "test": "Binding affinity to human partial length KIT D816V mutant (I571 to D952 residues) expressed in Escherichia coli BL21 at 1 uM by Kinomescan method relative to control"}, "[21]": {"molecular_target": "Serine/threonine-protein kinase ULK3 (Homo sapiens) (UniProt Q6PHR2)", "test": "Binding affinity to wild-type human partial length ULK3 (M1 to Q290 residues) expressed in HEK293 cells at 1 uM by Kinomescan method relative to control", "assay_type": "cell-based"}, "[22]": {"test": "Half life in mouse hepatic microsomes at 1 mg/ml", "assay_type": "ADME, Liver, microsome"}, "[23]": {"molecular_target": "Tyrosine-protein kinase Lyn (Homo sapiens) (UniProt P07948)", "test": "Binding affinity to wild-type human partial length LYN (C219 to Q511 residues) expressed in Escherichia coli BL21 at 1 uM by Kinomescan method relative to control"}, "[24]": {"molecular_target": "Mitogen-activated protein kinase kinase kinase 7 (Homo sapiens) (UniProt O43318)", "test": "Binding affinity to wild-type human partial length TAK1 (M1 to Q303 residues) expressed in HEK293 cells at 1 uM by Kinomescan method relative to control", "assay_type": "cell-based"}, "[25]": {"molecular_target": "Uncharacterized serine/threonine-protein kinase SBK3 (Homo sapiens) (UniProt P0C264)", "test": "Binding affinity to wild-type human partial length SgK110 (L22 to R329 residues) expressed in Escherichia coli BL21 at 1 uM by Kinomescan method relative to control"}, "[26]": {"molecular_target": "NUAK family SNF1-like kinase 2 (Homo sapiens) (UniProt Q9H093)", "sequence (Q9H093 whole entry, the tested form may be a part)": "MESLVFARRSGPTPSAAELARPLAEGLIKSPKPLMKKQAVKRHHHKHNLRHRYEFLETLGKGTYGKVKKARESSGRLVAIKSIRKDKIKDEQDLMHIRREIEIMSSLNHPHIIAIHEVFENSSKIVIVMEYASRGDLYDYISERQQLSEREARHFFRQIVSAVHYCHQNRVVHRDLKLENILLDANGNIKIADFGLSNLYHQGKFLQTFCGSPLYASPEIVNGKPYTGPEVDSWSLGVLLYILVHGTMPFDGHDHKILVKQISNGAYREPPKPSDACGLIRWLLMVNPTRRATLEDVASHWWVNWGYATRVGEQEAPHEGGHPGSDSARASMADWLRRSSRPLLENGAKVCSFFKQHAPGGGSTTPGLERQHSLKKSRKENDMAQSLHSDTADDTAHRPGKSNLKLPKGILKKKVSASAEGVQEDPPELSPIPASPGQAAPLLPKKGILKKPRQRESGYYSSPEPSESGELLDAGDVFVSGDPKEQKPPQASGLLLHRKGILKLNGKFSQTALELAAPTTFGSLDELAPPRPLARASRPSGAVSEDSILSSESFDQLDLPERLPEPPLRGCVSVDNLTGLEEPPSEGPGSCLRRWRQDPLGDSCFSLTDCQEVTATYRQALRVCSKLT", "test": "Binding affinity to wild-type human partial length SNARK (P22 to A333 residues) expressed in HEK293 cells at 1 uM by Kinomescan method relative to control", "assay_type": "cell-based"}},
  "data": [
    {"smiles": "C=CC(=O)Nc1ccc(C(=O)Nc2ccc(Nc3ncc4c(n3)N(C)c3ccc(C)cc3C(=O)N4C)cc2)cc1", "values": [
      {"measurement": "Activity", "setting": "[1]", "result": 83, "unit": "%"},
      {"measurement": "Activity", "setting": "[2]", "result": 100, "unit": "%"},
      {"measurement": "Activity", "setting": "[3]", "result": 100, "unit": "%"},
      {"measurement": "Activity", "setting": "[4]", "result": 85, "unit": "%"},
      {"measurement": "Activity", "setting": "[5]", "result": 94, "unit": "%"},
      {"measurement": "Activity", "setting": "[6]", "result": 98, "unit": "%"},
      {"measurement": "Activity", "setting": "[7]", "result": 92, "unit": "%"},
      {"measurement": "Activity", "setting": "[8]", "result": 100, "unit": "%"},
      {"measurement": "Activity", "setting": "[9]", "result": 99, "unit": "%"},
      {"measurement": "Activity", "setting": "[10]", "result": 81, "unit": "%"},
      {"measurement": "Activity", "setting": "[11]", "result": 82, "unit": "%"},
      {"measurement": "Activity", "setting": "[12]", "result": 58, "unit": "%"},
      {"measurement": "Activity", "setting": "[13]", "result": 68, "unit": "%"},
      {"measurement": "Activity", "setting": "[14]", "result": 98, "unit": "%"},
      {"measurement": "Activity", "setting": "[15]", "result": 92, "unit": "%"},
      {"measurement": "Activity", "setting": "[16]", "result": 92, "unit": "%"},
      {"measurement": "Activity", "setting": "[17]", "result": 100, "unit": "%"},
      {"measurement": "Activity", "setting": "[18]", "result": 71, "unit": "%"},
      {"measurement": "Activity", "setting": "[19]", "result": 100, "unit": "%"},
      {"measurement": "Activity", "setting": "[20]", "result": 88, "unit": "%"},
      {"measurement": "Activity", "setting": "[21]", "result": 93, "unit": "%"},
      {"measurement": "t1/2", "setting": "[22]", "result": 7.5, "unit": "min"},
      {"measurement": "Activity", "setting": "[23]", "result": 97, "unit": "%"},
      {"measurement": "Activity", "setting": "[24]", "result": 96, "unit": "%"},
      {"measurement": "Activity", "setting": "[25]", "result": 93, "unit": "%"},
      {"measurement": "Activity", "setting": "[26]", "result": 93, "unit": "%"}
    ]},
    {"smiles": "CCC(=O)Nc1ccc(C(=O)Nc2ccc(Nc3ncc4c(n3)N(C)c3ccc(C)cc3C(=O)N4C)cc2)cc1", "values": [
      {"measurement": "Activity", "setting": "[1]", "result": 95, "unit": "%"},
      {"measurement": "Activity", "setting": "[2]", "result": 82, "unit": "%"},
      {"measurement": "Activity", "setting": "[3]", "result": 93, "unit": "%"},
      {"measurement": "Activity", "setting": "[4]", "result": 75, "unit": "%"},
      {"measurement": "Activity", "setting": "[5]", "result": 96, "unit": "%"},
      {"measurement": "Activity", "setting": "[6]", "result": 100, "unit": "%"},
      {"measurement": "Activity", "setting": "[7]", "result": 91, "unit": "%"},
      {"measurement": "Activity", "setting": "[8]", "result": 95, "unit": "%"},
      {"measurement": "Activity", "setting": "[9]", "result": 100, "unit": "%"},
      {"measurement": "Activity", "setting": "[10]", "result": 89, "unit": "%"},
      {"measurement": "Activity", "setting": "[11]", "result": 66, "unit": "%"},
      {"measurement": "Activity", "setting": "[12]", "result": 89, "unit": "%"},
      {"measurement": "Activity", "setting": "[13]", "result": 64, "unit": "%"},
      {"measurement": "Activity", "setting": "[14]", "result": 88, "unit": "%"},
      {"measurement": "Activity", "setting": "[15]", "result": 100, "unit": "%"},
      {"measurement": "Activity", "setting": "[16]", "result": 90, "unit": "%"},
      {"measurement": "Activity", "setting": "[17]", "result": 98, "unit": "%"},
      {"measurement": "Activity", "setting": "[18]", "result": 8.2, "unit": "%"},
      {"measurement": "Activity", "setting": "[19]", "result": 89, "unit": "%"},
      {"measurement": "Activity", "setting": "[20]", "result": 91, "unit": "%"},
      {"measurement": "Activity", "setting": "[21]", "result": 77, "unit": "%"},
      {"measurement": "t1/2", "setting": "[22]", "result": 2.9, "unit": "min"},
      {"measurement": "Activity", "setting": "[23]", "result": 97, "unit": "%"},
      {"measurement": "Activity", "setting": "[24]", "result": 66, "unit": "%"},
      {"measurement": "Activity", "setting": "[25]", "result": 70, "unit": "%"},
      {"measurement": "Activity", "setting": "[26]", "result": 65, "unit": "%"}
    ]}
  ]
}
